In brackets after ≈: the same amount, converted by molar mass.
Tests used:
[1] = Antianaphylactic activity in rat mast cells assessed as inhibition of DNP-ovalbumin-induced histamine release after 15 mins by superfusion assay; type: functional; conditions: Mast cell, 0.25 h, read-out: ED50 (the source's name)
Summary of the method: (§1)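 Peritoneal and pleural cells from male albino rats were washed, sensitized with 1:10 rat reaginic anti-DNP-ovalbumin serum for 2 h at 37 °C, and resuspended at 1.2-1.7 × 10⁵ mast cells/mL. Compound and DNP-ovalbumin were added together and incubated for 15 min at 37 °C. Supernatant (free) and lysed-cell (residual) histamine were assayed by guinea pig ileum superfusion bioassay. Inhibition of net histamine release was used to derive EC50 from dose ranging against the reference compound.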

[2] = Antianaphylactic activity in rat mast cells assessed as inhibition of DNP-ovalbumin-induced histamine release after 15 mins by superfusion assay relative to 4-oxo-N-(5-tetrazolyl)-4H-l-benzopyran-2-carboxamide; type: functional, Mast cell; summary of the method: as §1
Rattus norvegicus [3] = assay: Antiallergic activity in rat assessed as inhibition of DNP-ovalbumin-induced passive cutaneous anaphylaxis at 5 mg/kg, iv after 30 mins relative to control; type: functional; conditions: 0.5 h
Summary of the method: (§2)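 Female albino rats (groups of four) were shaved and sensitized by dorsal intradermal injection of 0.1 mL diluted rat reaginic anti-DNP-ovalbumin serum, raised with Bordetella pertussis adjuvant. After 48 h they were challenged iv with 2 mg DNP-ovalbumin in 0.5 mL 1% Evans blue/saline, with the compound given iv in aqueous solution at the same time. After 30 min, skin weals were scored visually on a 5-point scale; % inhibition was taken versus vehicle controls.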

Rattus norvegicus [4] = assay: Antiallergic activity in rat assessed as inhibition of DNP-ovalbumin-induced passive cutaneous anaphylaxis at 1 mg/kg, iv after 30 mins relative to control; type: functional; conditions: Rattus norvegicus, iv, 0.5 h; summary of the method: as §2
Rattus norvegicus [5] = assay: Antiallergic activity in iv dosed rat assessed as inhibition of DNP-ovalbumin-induced passive cutaneous anaphylaxis after 30 mins; type: functional; conditions: 0.5 h; summary of the method: as §2
Homo sapiens [6] = species: Homo sapiens; assay: Antianaphylactic activity in human lung fragments assessed as inhibition of sheep anti-human IgE-induced histamine release at 18 ug/ml treated 10 mins prior to sheep anti-human IgE-challenge measured after 15 mins by superfusion assay relative to control; type: functional
Summary of the method: (§3)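 Human lung fragments in Tyrode's solution were incubated with the compound for 10 min, then challenged with sheep anti-human IgE and centrifuged for 15 min after challenge. Free and residual histamine were measured by superfusion bioassay on atropine-treated guinea pig ileum. % release and % inhibition were calculated from net release. Values are means of three experiments, each in duplicate.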

Homo sapiens [7] = species: Homo sapiens; assay: Antianaphylactic activity in human lung fragments assessed as inhibition of sheep anti-human IgE-induced histamine release at 180 ug/ml treated 10 mins prior to sheep anti-human IgE-challenge measured after 15 mins by superfusion assay relative to control; type: functional; summary of the method: as §3
Rattus norvegicus [8] = assay: Antiallergic activity in po dosed rat assessed as inhibition of DNP-ovalbumin-induced passive cutaneous anaphylaxis administered 10 mins prior to DNP-ovalbumin-challenge; type: functional
Summary of the method: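 This rat passive cutaneous anaphylaxis model used reaginic anti-DNP-ovalbumin serum given intradermally, iv DNP-ovalbumin with Evans blue 48 h later, and weal scoring. Rats were starved overnight and dosed orally with the compound in aqueous solution 10 min before iv antigen challenge. ED50 was calculated with 95% confidence limits, assuming a log-linear dose response.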

Homo sapiens [9] = species: Homo sapiens; assay: Antianaphylactic activity in human lung fragments assessed as inhibition of sheep anti-human IgE-induced histamine release treated 10 mins prior to sheep anti-human IgE-challenge measured after 15 mins by superfusion assay; type: functional; summary of the method: as §3
Homo sapiens [10] = species: Homo sapiens; assay: Antianaphylactic activity in human lung fragments assessed as inhibition of sheep anti-human IgE-induced histamine release at 1.8 ug/ml treated 10 mins prior to sheep anti-human IgE-challenge measured after 15 mins by superfusion assay relative to control; type: functional; summary of the method: as §3
Homo sapiens [11] = species: Homo sapiens; assay: Antianaphylactic activity in human lung fragments assessed as inhibition of sheep anti-human IgE-induced histamine release at 0.18 ug/ml treated 10 mins prior to sheep anti-human IgE-challenge measured after 15 mins by superfusion assay relative to control; type: functional; summary of the method: as §3

Compound | EC50 [1] | fold change (potency relative to reference compound) [2] | inhibition in vivo at 5 mg/kg (Rattus norvegicus [3]) | inhibition in vivo at 1 mg/kg (Rattus norvegicus [4]) | ED50 (Rattus norvegicus [5]) | inhibition (Homo sapiens [6]) | inhibition (Homo sapiens [7]) | ED50 (Rattus norvegicus [8]) | inhibition (Homo sapiens [9]) | inhibition (Homo sapiens [10]) | inhibition (Homo sapiens [11])
O=c1c(-n2nn[nH]c2=O)coc2ccccc12 | 5 µg/mL (≈ 21.7 µM) | 0.01 | 75% |  |  |  |  |  |  |  | 
O=C(Cc1nnn[nH]1)Nc1coc2ccccc2c1=O | > 18 µg/mL | <0.005 | 0% |  |  |  |  |  |  |  | 
O=C(Nc1nnn[nH]1)c1cc(=O)c2ccccc2o1 | 0.08 µg/mL (≈ 0.311 µM) | 1 |  | 100% | 0.037 mg/kg | 43.3% | 61.6% | 21 mg/kg | Dose-dependent effect | 46.4% | 5%
O=C(O)CCCNC(=O)c1cc(=O)c2ccccc2o1 | > 18 µg/mL | <0.005 |  | 0% |  |  |  |  |  |  | 
O=C(O)CCNC(=O)c1cc(=O)c2ccccc2o1 | > 18 µg/mL | <0.005 |  | 0% |  |  |  |  |  |  | 
CCOC(=O)C(=O)Nc1ccc2oc(C(=O)OCC)cc(=O)c2c1 | 12 µg/mL (≈ 36 µM) | 0.005 |  | 65% |  |  |  |  |  |  | 
